Experimental data published in the RNAGym collection of RNA variant scans (doi:10.1126/science.aae0568).
Variants at the floor of the assay were thinned out.

B1: tRNA (parent)
chain: GUUCCGUUGGCGUAAUGGUAACGCGUCUCCCUCCUAAGGAGAAGACUGCGGGUUCGAGUCCCGUACGGAACG

Variants of: B1
Test: yeast fitness relative to wild type (ratio to wild type); higher = fitter; tRNA-Arg(CCU), competitive growth, 37 C, YPD
Summary of the method: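 Start and end populations of a pooled competition were compared by 100-nucleotide paired-end sequencing of gene amplicons. The Saccharomyces cerevisiae strains carried tRNA-Arg(CCU) gene variants at the native genomic locus, synthesised with a 3% per-site mutation rate at 69 sites, and competed in YPD at 37°C for 24 hours in six parallel replicates. Darwinian fitness relative to wild type was based on the change in genotype frequencies. Genotypes required ≥ 100 starting reads, and estimates < 0.5 were set to 0.5.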

Variant | yeast fitness
GUUCCGUUGGCGUAAUGGUAACGCGUCUCCCUCCUAAGGCGAAGCCUGCGGGUUCGAGUCCCGUACGGAACG | 0.616
GUUCCGUUGGCGUAAUGGUAACGCGUCUCCCUCCUAAGGGGAAGACUGCGGGUUCGUGUCCCGUGCGGAACG | 0.531
GUUCCGUUGGCGUAAUGGUAACGCGUCUCCCUCCUAAGUAGAAGACUGCGGAUUCGAGUCCCGUACUGAACG | ≤ 0.5
GUUCCGUUGGCGUAAUGGUAACGCGUCUCCCUCCUAAGGCGAAGGCUGCGGGUUCGAGUCCCAUACGGAACG | 0.518
GUUCCGUUGGCGUAAUGGUAACGCGUCUCCCUCCUAAGGCGAAGACUGCGGGUUCGAGUCCCGUACGAAACG | 0.933
GUUCCGUUGGCGUAAUGGUAACGCGUCUCCCUCCUAAGGCGAAGACUGCGGGCUCGAGACCCGUAUGGAACG | ≤ 0.5
GUUCCGUUGGCGUAAUGGUAACGCGUCUCCCUCCUAAGGGGAUGACUGCGGGUUCGAGUCCCGUACGGAACG | 0.995
GUUCCGUUGGCGUAAUGGUAACGCGUCUCCCUCCUAAGGGGACGACUGCGGGUUCGAGUCCCGUACGGAACG | 1.04
GUUCCGUUGGCGUAAUGGUAACGCGUCUCCCUCCUAAGGGGAGGACUGCGGGUUCGAGUCCCGUACGGAACG | 0.787
GUUCCGUUGGCGUAAUGGUAACGCGUCUCCCUCCUAAGCAGAAGACUGCGGGUUCGAGUCCCGUACGUAACG | 0.762
GUUCCGUUGGCGUAAUGGUAACGCGUCUCCCUCCUAAGGCGAAGACUGCGGCUUCGAGUCCCGUAUAGAACG | ≤ 0.5
GUUCCGUUGGCGUAAUGGUAACGCGUCUCCCUCCUAAGGGGAGGACUGCGGGUUCGAGUCCCGUACCGAACG | 0.725
GUUCCGUUGGCGUAAUGGUAACGCGUCUCCCUCCUAAGUAGAAGACUGCGGGAUUGAGUCCCGUACGGAACG | 0.684
GUUCCGUUGGCGUAAUGGUAACGCGUCUCCCUCCUAAGGCGAAGACUGCGGGUUCGAGUCUCGUACGGAACG | 0.799
GUUCCGUUGGCGUAAUGGUAACGCGUCUCCCUCCUAAGGCGAAGACUGCGGGUUCGAGUCACGUACGGAACG | 0.716
GUUCCGUUGGCGUAAUGGUAACGCGUCUCCCUCCUAAGGGGAUGACUGUGGGUUCGAGUCCCGUAUGGAACG | ≤ 0.5
GUUCCGUUGGCGUAAUGGUAACGCGUCUCCCUCCUAAGGGGAAGCCUGCGGGUUCGAGUCCCGUACGGAACG | 0.846
GUUCCGUUGGCGUAAUGGUAACGCGUCUCCCUCCUAAGGCGAAAACUGCGGGUUCGAGUCCCGUACGGAACG | 0.913
GUUCCGUUGGCGUAAUGGUAACGCGUCUCCCUCCUAAGGGGUAGACUGCGGGUUCGAGUCCCGUACCGAACG | ≤ 0.5

Variant | yeast fitness
GUUCCGUUGGCGUAAUGGUAACGCGUCUCCCUCCUAAGGCGAGGACUGCGGGUUCGAGUUUCGUACGGAACG | ≤ 0.5
GUUCCGUUGGCGUAAUGGUAACGCGUCUCCCUCCUAAGUAGAAGACUGCGGGUUCGAGUCCCGUACGGACCG | 0.811
GUUCCGUUGGCGUAAUGGUAACGCGUCUCCCUCCUAAGGCGAAGCCUGCGGGUUCGAGUCCCGUGCGUAACG | ≤ 0.5
GUUCCGUUGGCGUAAUGGUAACGCGUCUCCCUCCUAAGUAGAAGACUGCGGGUUCGAGUCCCGUACGGAACG | 1
GUUCCGUUGGCGUAAUGGUAACGCGUCUCCCUCCUAAGGCGAAGACUGCGGGUUCGAGUCCCGUACGGGACG | 0.985
GUUCCGUUGGCGUAAUGGUAACGCGUCUCCCUCCUAAGGCGAAGACUACGGGUUCGAGUGCCGUACGGAACG | 0.683
GUUCCGUUGGCGUAAUGGUAACGCGUCUCCCUCCUAAGCAGAAGACUGCGGGUUCGAGACCCGUACGGAACG | 0.779
GUUCCGUUGGCGUAAUGGUAACGCGUCUCCCUCCUAAGUAGAAGGCUGCGAGUUCGAGUCCCGUACGGAACG | 0.527
GUUCCGUUGGCGUAAUGGUAACGCGUCUCCCUCCUAAGCAGAAGACUGCGGGUUCGAGCCCCGCACGGACCG | ≤ 0.5
GUUCCGUUGGCGUAAUGGUAACGCGUCUCCCUCCUAAGGCGAAGACUGCGGGUUCGUAUCCCGUACGGAACG | 0.644
GUUCCGUUGGCGUAAUGGUAACGCGUCUCCCUCCUAAGGCGAAGACUGCGGGUUCAAGUCCCGUACGGAGCG | 0.556
GUUCCGUUGGCGUAAUGGUAACGCGUCUCCCUCCUAAGCAGAAGACUGCGGAUUCGAGUCCCGUACGAAACG | ≤ 0.5
GUUCCGUUGGCGUAAUGGUAACGCGUCUCCCUCCUAAGGCCAAGACUGCGGGUUCGAGUCCCGUACGCAACG | 0.542
GUUCCGUUGGCGUAAUGGUAACGCGUCUCCCUCCUAAGCAGAAGACAGCGGGUUCGAAUCCCAUACGGAACG | ≤ 0.5
GUUCCGUUGGCGUAAUGGUAACGCGUCUCCCUCCUAAGGGGGAGACUGCGGGUUCGAGUCCCGUACGGAACG | 0.986
GUUCCGUUGGCGUAAUGGUAACGCGUCUCCCUCCUAAGCAGAAGACUGCGCGUUGGAGUCCCGUACGGAACG | ≤ 0.5
GUUCCGUUGGCGUAAUGGUAACGCGUCUCCCUCCUAAGGGGGAGACUGCGGGUUCGAGCCCCGUACGGAACG | 0.618
GUUCCGUUGGCGUAAUGGUAACGCGUCUCCCUCCUAAGGCGAAGACUGCGGGUUCGAGACCCGUACGGAACG | 0.801
